Publication PMC13065758 (Nature Communications, 2026)

Key:
[1] = Plasma stability assay, human plasma; format: in vitro ADME
Summary of the method: (§1)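 Test compound was spiked at 10 μM into human or mouse plasma and incubated at 37 °C with shaking for 0, 30 or 120 min. Proteins were precipitated with acetonitrile containing 1 μM chlorpropamide internal standard and removed by centrifugation. Analyte/internal-standard area ratios were measured by LC-MS/MS and expressed as percent remaining versus 0 min.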

[2] = Plasma stability assay, mouse plasma; format: in vitro ADME
Summary of the method: as §1

remaining at 2 h, 10 μM [1]: 0.03%
remaining at 2 h, 10 μM [2]: 3.13%
SMILES: CCN(CC)CCOC(=O)c1ccc(N)cc1 [Procaine]
